pIC50: −log10 of the molar value.
Experiments:
[1] = target: Nucleic Acid; assay: Relative affinity for DNA binding; assay type: nucleic-acid assay
[2] = species on record: Mus musculus; assay: %T/C value measured in antitumor activity using murine P388 leukemia cells; assay type: functional
Outline: (§1)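 Mice inoculated ip with P388 leukemia cells or the adriamycin-resistant subline P388/ADM. Drug activity expressed as T/C (%), i.e. mean survival days of the treated group over those of the control group, followed for 60 days. T/C >130% taken as significant. Optimal dose reported in mg/kg per injection.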

[3] = species on record: Mus musculus; assay: Compound evaluated for optimal dose per injection against murine P388 leukemia cells; assay type: functional; outline: as §1
[4] = species on record: Mus musculus; assay: %T/C value measured in antitumor activity using murine sarcoma 180 cells; assay type: functional
Outline: (§2)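 Sarcoma 180 cells inoculated sc in mice. Drugs tested for antitumor activity, with the optimal dose given in mg/kg per injection. Activity expressed as treated versus control (T/C) value, and T/C <50% taken as effective.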

[5] = species on record: Mus musculus; assay: %T/C value measured in antitumor activity using murine P388/ADM cells.; assay type: functional; outline: as §1
[6] = system: Mus musculus; assay: Compound evaluated for optimal dose (mg/kg) per injection against murine P388 leukemia cells; assay type: functional; outline: as §1
[7] = species on record: Mus musculus; assay: Compound evaluated for optimal dose per injection against adriamycin resistant murine cell line (P388/ADM cells); assay type: functional; outline: as §1
[8] = species on record: Mus musculus; assay: Compound evaluated for optimal dose per injection against murine sarcoma 180 cells; assay type: functional; outline: as §2
[9] = species on record: Mus musculus; assay: %T/C value measured in antitumor activity using murine P388/ADM cells; assay type: functional; outline: as §1
[10] = species on record: Mus musculus; assay: %T/C value measured in antitumor activity using murine sarcoma 180 tumor cells; assay type: functional; outline: as §2

Question: CN(C)CCNCc1nn2c3cccc(O)c3c(=O)c3c(NCCN(C)C)ccc1c32 was tested. Which pIC50 [1] did it give?
Answer: 6.80

Question: Which T/C [2] does the source give for NCCNCc1nn2c3ccccc3c(=O)c3c(NCCN)ccc1c32 here?
Answer: 150%

Question: And the Optimal dose [3]?
Answer: 38 mg/kg

Question: What about the pIC50 [1] of the same compound?
Answer: 6.89

Question: How did the T/C [4] turn out when NCCCNc1ccc2c(CN3CCOCC3)nn3c4cccc(O)c4c(=O)c1c23 was run?
Answer: 33%

Question: What about the T/C [2] of the same compound?
Answer: >278%

Question: And the T/C [5]?
Answer: 115%

Question: And the Optimal dose [6]?
Answer: 13 mg/kg

Question: What about the Optimal dose [7] of the same compound?
Answer: 13 mg/kg

Question: What about the pIC50 [1] of the same compound?
Answer: 6.05

Question: What about the Optimal dose [8] of the same compound?
Answer: 13 mg/kg

Question: What does the source list for NCCNc1ccc2c(CNCCCCO)nn3c4cccc(O)c4c(=O)c1c23?
Answer: T/C [2]: 146%; T/C [9]: 126%; Optimal dose [6]: 3.1 mg/kg; Optimal dose [7]: 6.3 mg/kg; pIC50 [1]: 6.77

Question: With CN(C)CCNCc1nn2c3ccccc3c(=O)c3c(NCCN(C)C)ccc1c32 as the compound, how does the pIC50 [1] read?
Answer: 6.59

Question: For NCCCCNc1ccc2c(CNCCO)nn3c4cccc(O)c4c(=O)c1c23, which T/C [2] is on record?
Answer: 161%

Question: And the T/C [9]?
Answer: 112%

Question: What about the Optimal dose [7] of the same compound?
Answer: 50 mg/kg

Question: What about the Optimal dose [3] of the same compound?
Answer: 25 mg/kg

Question: What about the pIC50 [1] of the same compound?
Answer: 6.72

Question: For NCCNc1ccc2c(CNCCO)nn3c4cccc(O)c4c(=O)c1c23, which T/C [4] is on record?
Answer: 6%

Question: And the T/C [2]?
Answer: >222%

Question: And the T/C [9]?
Answer: 152%

Question: And the Optimal dose [7]?
Answer: 1.6 mg/kg

Question: What about the Optimal dose [3] of the same compound?
Answer: 1.6 mg/kg

Question: And the pIC50 [1]?
Answer: 6.85

Question: What about the Optimal dose [8] of the same compound?
Answer: 6.3 mg/kg

Question: NCCCNc1ccc2c(CNCCO)nn3c4cccc(O)c4c(=O)c1c23 was tested. Which T/C [10] did it give?
Answer: 21%

Question: And the T/C [2]?
Answer: >230%

Question: What about the T/C [9] of the same compound?
Answer: 156%

Question: And the Optimal dose [7]?
Answer: 6.3 mg/kg

Question: And the Optimal dose [3]?
Answer: 13 mg/kg

Question: What about the pIC50 [1] of the same compound?
Answer: 6.89

Question: And the Optimal dose [8]?
Answer: 6 mg/kg

Question: Which results are given for CN(C)CCNc1ccc2c(CN(CCO)CCO)nn3c4cccc(O)c4c(=O)c1c23?
Answer: T/C [10]: 42%; T/C [2]: >286%; T/C [5]: 134%; Optimal dose [6]: 25 mg/kg; Optimal dose [7]: 25 mg/kg; pIC50 [1]: 6.38; Optimal dose [8]: 13 mg/kg

Question: With O=c1c2c(O)cccc2n2nc(CNCCO)c3ccc(NCCCO)c1c32 as the compound, how does the T/C [2] read?
Answer: 152%

Question: What about the T/C [9] of the same compound?
Answer: 123%

Question: What about the Optimal dose [6] of the same compound?
Answer: 13 mg/kg

Question: And the Optimal dose [7]?
Answer: 50 mg/kg

Question: And the pIC50 [1]?
Answer: 5.98

Question: With COc1cccc2c1c(=O)c1c(NCCN(C)C)ccc3c(CNCCN(C)C)nn2c31 as the compound, how does the pIC50 [1] read?
Answer: 6.80

Question: Which results are given for CN(C)CCNc1ccc2c(CNCCO)nn3c4cccc(O)c4c(=O)c1c23?
Answer: T/C [10]: 9%; T/C [2]: >261%; T/C [9]: 144%; Optimal dose [7]: 3.1 mg/kg; Optimal dose [3]: 6.3 mg/kg; pIC50 [1]: 6.74; Optimal dose [8]: 3.1 mg/kg

Question: How did the T/C [10] turn out when NCCNCc1nn2c3cccc(O)c3c(=O)c3c(NCCN)ccc1c32 was run?
Answer: 12%

Question: And the T/C [2]?
Answer: >254%

Question: And the T/C [9]?
Answer: 138%

Question: What about the Optimal dose [7] of the same compound?
Answer: 13 mg/kg

Question: What about the Optimal dose [3] of the same compound?
Answer: 13 mg/kg

Question: And the pIC50 [1]?
Answer: 6.77

Question: And the Optimal dose [8]?
Answer: 25 mg/kg

Question: With NCCNc1ccc2c(CNCCCO)nn3c4cccc(O)c4c(=O)c1c23 as the compound, how does the T/C [2] read?
Answer: >181%

Question: And the T/C [9]?
Answer: 146%

Question: And the Optimal dose [6]?
Answer: 3.1 mg/kg

Question: And the Optimal dose [7]?
Answer: 3.1 mg/kg

Question: And the pIC50 [1]?
Answer: 6.85

Question: For CCNCc1nn2c3cccc(O)c3c(=O)c3c(NCCN(C)C)ccc1c32, which T/C [2] is on record?
Answer: 196%

Question: What about the T/C [9] of the same compound?
Answer: 126%

Question: And the Optimal dose [7]?
Answer: 3.1 mg/kg

Question: And the Optimal dose [3]?
Answer: 3.1 mg/kg

Question: And the pIC50 [1]?
Answer: 6.96

Question: Which T/C [10] does the source give for O=c1c2c(O)cccc2n2nc(CNCCO)c3ccc(NCCNCCO)c1c32 here?
Answer: 5%

Question: What about the T/C [2] of the same compound?
Answer: >208%

Question: And the T/C [9]?
Answer: 145%

Question: And the Optimal dose [6]?
Answer: 3.1 mg/kg

Question: And the Optimal dose [7]?
Answer: 6.3 mg/kg

Question: What about the pIC50 [1] of the same compound?
Answer: 6.85

Question: And the Optimal dose [8]?
Answer: 12 mg/kg

Question: For COc1cccc2c1c(=O)c1c(NCCN)ccc3c(CNCCN)nn2c31, which T/C [2] is on record?
Answer: 139%

Question: And the Optimal dose [6]?
Answer: 25 mg/kg

Question: What about the pIC50 [1] of the same compound?
Answer: 6.74

Question: With COc1cccc2c1C(=O)c1c(O)c3c(c(O)c1C2=O)C[C@@](O)(C(=O)CO)C[C@@H]3O[C@H]1C[C@H](N)[C@H](O)[C@H](C)O1 [DOXORUBICIN] as the compound, how does the T/C [4] read?
Answer: 31%

Question: And the T/C [2]?
Answer: >254%

Question: And the T/C [5]?
Answer: 116%

Question: What about the Optimal dose [6] of the same compound?
Answer: 7.5 mg/kg

Question: What about the Optimal dose [7] of the same compound?
Answer: 7.5 mg/kg

Question: And the Optimal dose [8]?
Answer: 7.5 mg/kg
